{"source": "ChEMBL document CHEMBL1158631", "about": "“Discovery of novel 1-phenyl-cycloalkane carbamides as potent and selective influenza fusion inhibitors” (Bioorg Med Chem Lett, 2010)", "data": [{"test": "Antiviral activity against Influenza A virus (A/Weiss/43 (H1N1)) infected in MDCK cells assessed as inhibition of virus-induced cytopathic effect", "type": "functional, organism-based, Influenza A virus (A/Weiss/1943(H1N1))", "details": "not given; call rule not given here", "method_in_brief": "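MDCK cells infected with influenza A/Weiss/43 (H1N1). Compounds were titrated at multiple doses after a primary single-dose screen. The read-out was protection from viral cytopathic effect, and EC50 is the concentration inhibiting 50% of cytopathic effect. Values are means of triplicate or of at least duplicate experiments.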", "units": {"EC50": "µM"}, "values": [{"smiles": "CN(C(=O)C1(c2ccc(Cl)cc2)CCCC1)c1ccccc1", "EC50": 0.19}, {"smiles": "CN(C(=O)C1(c2ccccc2)CCCC1)c1ccc(C#N)cc1", "EC50": 0.098}, {"smiles": "CC1(C)C[C@H](O)C[C@](C)(CNC(=O)c2cc(Cl)ccc2O)C1", "EC50": 0.06}, {"smiles": "CCN(C(=O)C1(c2ccccc2)CCCC1)c1ccccc1", "EC50": 0.26}, {"smiles": "CN(C(=O)C1(c2ccc(Cl)cc2)CCCCC1)c1ccccc1", "EC50": "> 10"}, {"smiles": "COc1ccc(C2(C(=O)N(C)c3ccccc3)CCCC2)cc1", "EC50": 0.75}, {"smiles": "O=C(N1CCCCC1)C1(c2ccccc2)CCCC1", "EC50": 2.1}, {"smiles": "CN(C(=O)C1(c2ccccc2)CCCC1)c1cccc(C#N)c1", "EC50": 0.73}, {"smiles": "CN(C(=O)C1(c2ccccc2)CCCC1)C1CCCCC1", "EC50": 0.45}, {"smiles": "COC(=O)[C@@]1(C)CCC[C@]2(C)c3cc(OC)ccc3C(=O)C[C@@H]12", "EC50": 0.89}, {"smiles": "O=C(N(CCO)c1ccccc1)C1(c2ccccc2)CCCC1", "EC50": 0.58}, {"smiles": "O=C(Nc1ccccc1)C1(c2ccccc2)CCCC1", "EC50": "> 100"}, {"smiles": "CN(C(=O)C1(c2ccccc2)CCCC1)c1ccc(Cl)cc1", "EC50": 0.08}, {"smiles": "CN(C(=O)C1(c2cccc(C(F)(F)F)c2)CCCC1)c1ccccc1", "EC50": 2.26}, {"smiles": "O=C(N1CCOCC1)C1(c2ccccc2)CCCC1", "EC50": 27.9}, {"smiles": "CN(C(=O)C1(c2ccccc2)CCCC1)c1cccnc1", "EC50": 16.4}, {"smiles": "CN(C(=O)C1(c2ccccc2)CCCC1)c1ccccc1", "EC50": 0.24}, {"smiles": "CN(C(=O)C1(c2ccc(Cl)cc2)CC1)c1ccccc1", "EC50": 1.86}, {"smiles": "CN(C(=O)C1(c2ccccc2)CCCC1)c1cccc(Cl)c1", "EC50": 0.46}, {"smiles": "CN(C(=O)C1(c2ccc(Cl)cc2)CCC1)c1ccccc1", "EC50": 0.27}, {"smiles": "O=C(N1CCCc2ccccc21)C1(c2ccccc2)CCCC1", "EC50": "> 100"}, {"smiles": "CN(C(=O)C1(c2ccccc2)CCCC1)c1ccc(C(F)(F)F)cc1", "EC50": 2.12}, {"smiles": "CN(C(=O)C1(c2ccccc2)CCCC1)c1ccccc1Cl", "EC50": 0.18}]}, {"test": "Cytotoxicity against MDCK cells", "type": "cell-based, Canis lupus familiaris", "details": "dog", "method_in_brief": "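Uninfected MDCK cells were exposed to compounds. CC50 is the concentration inhibiting 50% of MDCK cell growth relative to control.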", "units": {"CC50": "µM"}, "values": [{"smiles": "CN(C(=O)C1(c2ccc(Cl)cc2)CCCC1)c1ccccc1", "CC50": 21}, {"smiles": "CN(C(=O)C1(c2ccccc2)CCCC1)c1ccc(C#N)cc1", "CC50": "> 100"}, {"smiles": "CC1(C)C[C@H](O)C[C@](C)(CNC(=O)c2cc(Cl)ccc2O)C1", "CC50": "> 50"}, {"smiles": "CCN(C(=O)C1(c2ccccc2)CCCC1)c1ccccc1", "CC50": 56}, {"smiles": "CN(C(=O)C1(c2ccc(Cl)cc2)CCCCC1)c1ccccc1", "CC50": 7.4}, {"smiles": "COc1ccc(C2(C(=O)N(C)c3ccccc3)CCCC2)cc1", "CC50": 69}, {"smiles": "O=C(N1CCCCC1)C1(c2ccccc2)CCCC1", "CC50": "> 100"}, {"smiles": "CN(C(=O)C1(c2ccccc2)CCCC1)c1cccc(C#N)c1", "CC50": 56}, {"smiles": "CN(C(=O)C1(c2ccccc2)CCCC1)C1CCCCC1", "CC50": 21}, {"smiles": "COC(=O)[C@@]1(C)CCC[C@]2(C)c3cc(OC)ccc3C(=O)C[C@@H]12", "CC50": 67}, {"smiles": "O=C(N(CCO)c1ccccc1)C1(c2ccccc2)CCCC1", "CC50": 79}, {"smiles": "O=C(Nc1ccccc1)C1(c2ccccc2)CCCC1", "CC50": "> 100"}, {"smiles": "CN(C(=O)C1(c2ccccc2)CCCC1)c1ccc(Cl)cc1", "CC50": 20}, {"smiles": "CN(C(=O)C1(c2cccc(C(F)(F)F)c2)CCCC1)c1ccccc1", "CC50": 20}, {"smiles": "O=C(N1CCOCC1)C1(c2ccccc2)CCCC1", "CC50": "> 100"}, {"smiles": "CN(C(=O)C1(c2ccccc2)CCCC1)c1cccnc1", "CC50": "> 100"}, {"smiles": "CN(C(=O)C1(c2ccccc2)CCCC1)c1ccccc1", "CC50": 52}, {"smiles": "CN(C(=O)C1(c2ccc(Cl)cc2)CC1)c1ccccc1", "CC50": 49}, {"smiles": "CN(C(=O)C1(c2ccccc2)CCCC1)c1cccc(Cl)c1", "CC50": 17}, {"smiles": "CN(C(=O)C1(c2ccc(Cl)cc2)CCC1)c1ccccc1", "CC50": 24}, {"smiles": "O=C(N1CCCc2ccccc21)C1(c2ccccc2)CCCC1", "CC50": 24}, {"smiles": "CN(C(=O)C1(c2ccccc2)CCCC1)c1ccc(C(F)(F)F)cc1", "CC50": 21}, {"smiles": "CN(C(=O)C1(c2ccccc2)CCCC1)c1ccccc1Cl", "CC50": 23}]}, {"test": "(§1) Toxicity assessed as haemolysis in chicken RBC", "type": "cell-based, Gallus gallus, Erythrocyte", "details": "Gallus gallus, Erythrocyte; read-out: IC50", "units": {"IC50": "µM"}, "values": [{"smiles": "CC1(C)C[C@H](O)C[C@](C)(CNC(=O)c2cc(Cl)ccc2O)C1", "IC50": 0.53}, {"smiles": "O=C(N1CCCCC1)C1(c2ccccc2)CCCC1", "IC50": 2.2}, {"smiles": "COC(=O)[C@@]1(C)CCC[C@]2(C)c3cc(OC)ccc3C(=O)C[C@@H]12", "IC50": 3.2}]}, {"test": "as §1", "type": "cell-based, Gallus gallus, Erythrocyte", "details": "erythrocyte", "values": [{"smiles": "O=C(N1CCOCC1)C1(c2ccccc2)CCCC1", "IC50": "Not Active"}]}]}
